Bioassay records deposited in PubChem BioAssay by Johns Hopkins Ion Channel Center.
MrgX1 allo act = positive allosteric modulators of MrgX1, primary screen, HEK293 cells, Fluo-4 calcium flux; FDSS; stronger effect = higher value; B-score at 10 µM; Mas-related G-protein coupled receptor member X1 (Homo sapiens), Q96LB2; 310,000 tested, 0.63% active; AID 588675, 2011;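 active = plate-corrected calcium response at least 3 library SD above typical, normal starting fluorescence, not activating the receptor alone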;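 also: compound read alongside a low EC10 to EC30 dose of BAM8-22 agonist; peak minus trough fluorescence over baseline measured at the second addition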
Target sequence (Q96LB2 whole entry, looked up): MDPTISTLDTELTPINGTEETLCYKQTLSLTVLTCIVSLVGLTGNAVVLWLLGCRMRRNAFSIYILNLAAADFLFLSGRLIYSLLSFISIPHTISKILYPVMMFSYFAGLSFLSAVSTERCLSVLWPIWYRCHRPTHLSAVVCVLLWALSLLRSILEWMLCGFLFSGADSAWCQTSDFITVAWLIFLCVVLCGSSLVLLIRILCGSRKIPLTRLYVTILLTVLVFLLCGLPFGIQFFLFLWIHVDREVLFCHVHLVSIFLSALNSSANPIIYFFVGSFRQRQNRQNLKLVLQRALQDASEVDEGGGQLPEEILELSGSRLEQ
RGS4 act = RGS4 potentiators or activators, primary screen, cell-based, HEK293 M3R inducible RGS4, calcium flux; carbachol calcium flux Fluo4; stronger effect = lower value; B-score at 10 µM; 310,000 tested, 0.92% active; AID 463111, 2010;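 active = B-score of the integrated calcium signal more than 4 SD below the library mean, with starting fluorescence not abnormally high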;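 also: negative B-score means reduced calcium response which marks RGS4 activation or potentiation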
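System: HEK293 FlpIn-TREx cells, stable M3R, doxycycline-inducible RGS4. Timing: overnight RGS4 induction, 30 min dye load 37 °C, 20 min compound RT. Also added: carbachol, ECmax concentration. Measured by: Fluo4 fluorescence kinetic imaging of calcium. Evaluation: integrated calcium ratio converted to B score.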
MrgX1 agonist = agonists of human MrgX1 receptor, primary screen, HEK293 cells, Fluo-4 calcium flux; B-score at 10 µM; Mas-related G-protein coupled receptor member X1 (Homo sapiens), Q96LB2; 310,000 tested, 0.44% active; Fluo-4 calcium fluorescence, agonist mode; stronger effect = higher value;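 active = calcium response B-score plate-corrected fluorescence ratio at least 3 library SD, with starting fluorescence B-score inside 5 SD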
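Material – MrgX1-expressing HEK293 cells · Input – 15,000 cells seeded per well · Dosing – compound as first of three additions · Times – overnight seeding, then 1 h dark dye loading · Measured by – kinetic Fluo-4 NW fluorescence of intracellular calcium · Read-out – B-scored fluorescence response ratio · Benchmarks – positive and negative control wells on each plate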
MrgX1 antag = antagonists of human MrgX1 receptor, primary screen, HEK293 cells, Fluo-4 calcium flux; B-score at 10 µM; 310,000 tested, 1.3% active; Mas-related G-protein coupled receptor member X1 (Homo sapiens), Q96LB2; BAM8-22 antagonism; stronger effect = lower value; AID 588676, 2011;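 active = calcium-response B-score plate-corrected more than 3 library SD below zero, starting fluorescence within 5 deviations, no agonist response on first addition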;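 also: peak minus trough fluorescence over baseline after final BAM8-22 challenge near maximal dose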
RGS4 block = RGS4 inhibitors, primary screen, cell-based, HEK293 M3R inducible RGS4, calcium flux. Regulator of G-protein signaling 4 (Homo sapiens), P49798. Fluo-4 calcium flux; stronger effect = higher value; triggered by carbachol at its EC20. B-score at 10 µM. 310,000 tested, 0.45% active. AID 463165, 2010;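 active = B-score, a plate-corrected calcium signal, over three deviations above library mean, with baseline fluorescence within five deviations of library mean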;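 also: RGS4 expression induced by doxycycline in cells with stable M3 receptor; B-score is computed from the integrated fluorescence ratio over baseline after carbachol; higher B-score means a larger calcium signal and so more RGS4 inhibition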
Target sequence (P49798 whole entry, looked up): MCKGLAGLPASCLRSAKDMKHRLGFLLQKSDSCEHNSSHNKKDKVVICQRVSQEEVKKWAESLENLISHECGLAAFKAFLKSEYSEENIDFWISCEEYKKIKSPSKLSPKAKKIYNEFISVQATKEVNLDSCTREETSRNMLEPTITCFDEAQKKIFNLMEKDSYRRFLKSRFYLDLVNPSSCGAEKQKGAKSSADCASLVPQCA
RGS4 act valid = reduced carbachol calcium response, RGS4-induced M3R cells, confirmation, RGS4 activator project, cell-based, HEK293 M3R/RGS4 inducible, calcium flux, duplicate; inhibition, % at 10 µM; 1,100 tested, 89% active; shares compounds with RGS4 act; carbachol calcium flux Fluo4;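 active = inhibition above 3 SD of the buffer control wells, cut at about 41% in these data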;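 also: signal is the integrated peak-minus-minimum Fluo4 fluorescence over baseline ratio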
M3R Ca counter = activity in cells without induced RGS4 expression. inhibition, % at 10 µM. 1,100 tested, 82% active. HEK293 M3R non-induced RGS4, Fluo4 calcium flux; after carbachol challenge at its EC90. shares compounds with RGS4 act;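 active = inhibition exceeding 3 SD of buffer-only control wells, cut at about 26% in these data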;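 also: percent drop in integrated peak-minus-baseline over baseline Fluo4 ratio after carbachol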
Hits are given with their value; . = inactive; / = no result shown. Sampled rows, rich in hits. Any-hit rate of the full collection: about 3.5%.

SMILES | MrgX1 allo act | RGS4 act | MrgX1 agonist | MrgX1 antag | RGS4 block | RGS4 act valid | M3R Ca counter
COc1ccc([C@@H](C)NC(=O)CCc2nnc(-c3cc(C)on3)o2)cc1 | . | . | . | . | . | / | /
CCCCN1CC[C@H]2C=CC[C@@H](C(=O)NCc3ccc(OC)cc3)[C@H]2C1=O | . | . | . | . | . | / | /
COc1ccc(NC(=O)c2ccc(CNS(=O)(=O)c3cccc(OC)c3)cc2)cc1 | . | . | . | . | . | / | /
COc1cccc(C(=O)C2CCCN(Cc3cccc(-n4nc(C)cc4C)c3)C2)c1 (centres undefined) | . | -9.8 | . | . | . | 93 | 75
Cc1ccc2c(c1)NC(=O)C(CC(=O)Nc1ccc(CN3CCC(C)CC3)cc1)O2 (centres undefined) | . | -7.7 | . | . | . | 92 | 95
CCOC(=O)c1cc(NC(=O)Cc2ccc(S(=O)(=O)N3CCOCC3)s2)cc(C(=O)OCC)c1 | . | -8 | . | . | . | 64 | 36
COCCNC(=O)c1cc(-c2cccnc2)nc2ccc(Br)cc12 | . | . | . | . | . | / | /
COc1cccc(NC(=O)CN(C)C(=O)c2cc(-c3cccc(Br)c3)nc3ccccc23)c1 | . | -9.5 | . | . | . | 84 | 28
Cc1nc(N2CCN(Cc3ccccc3)CC2)nc2c1C(=O)CC(c1ccco1)C2 (centres undefined) | . | -8.4 | . | . | . | . | .
O=C(Nc1ccncc1)c1ccc2c(c1)S(=O)(=O)c1ccccc1C2=O | . | . | . | . | . | / | /
O=C(CSc1c2c(nc3ccc(Cl)cc13)CCCC2)NCCCN1CCOCC1 | . | -11 | . | . | . | 92 | 91
C[C@H](N)c1nnc(SCC(=O)c2ccc(Cl)cc2)o1 | . | . | . | . | . | / | /
CS(=O)(=O)c1ccc(NC(=O)C2CC(=O)N(c3ccc4c(c3)OCCO4)C2)cc1 (centres undefined) | . | . | . | . | . | / | /
COc1ccc(OC)c2c1C(=O)C(Cl)=C(Cl)C2=O | . | -8.2 | . | . | . | 80 | 65
O=C(Nc1ccc(OCc2ccccc2)cc1)c1cccs1 | . | . | . | . | . | / | /
COc1ccc(NC(=O)c2cccc3c2C(=O)N(C2CCCCC2)C3)cc1 | . | . | . | . | . | / | /
CN1CCc2c(sc3c2C(=O)NC(c2cccc(OC(=O)c4cccs4)c2)N3)C1 (centres undefined) | . | . | . | . | . | / | /
C/C(O)=c1/ccc2cccc3nc(C)nc1c23 | . | -8.3 | . | . | . | 74 | 69
Cc1ccc(Cl)cc1N1CCN(C(=S)NCCc2ccccc2)CC1 | . | -12 | . | . | . | 94 | 67
CS(=O)(=O)Oc1ccc2c(c1)O/C(=C\c1cccnc1)C2=O | . | . | . | . | . | / | /
C/C(=N\OC(=O)NC(C)C)c1sc(-c2ccc(Cl)cc2)nc1C | 17 | . | . | . | . | / | /
CN(CC(=O)Nc1cccc(F)c1)C(=O)c1cc(-c2cccs2)nn1-c1ccccc1 | . | -9.6 | . | . | . | 76 | 43
CC1CN(CCOc2ccccc2-c2ccccc2)CC(C)O1 (centres undefined) | . | . | . | . | . | / | /
COc1ccc(C(=O)N2CCN(c3ncccn3)CC2)cc1 | . | . | . | . | . | / | /
COc1ccc(OC)c2sc(N(CCCN(C)C)C(=O)CCS(=O)(=O)c3ccccc3)nc12 | . | -12.7 | . | -7.58 | . | 83.5 | 57.8
N/C(Cc1ccc(Cl)c(Cl)c1)=N\OC(=O)c1cccs1 | . | . | . | . | . | / | /
O=C(CN1C(=O)NC2(CCCC2)C1=O)Nc1ccccc1 | . | . | . | . | . | / | /
